Among the data in the array DNA melting data of Ke et al. (doi:10.1101/2024.01.08.574731) are folding enthalpy and Tm values, retold here.

A short description of series [1]: folding enthalpy; higher = less favourable; fluorescence melt of hairpins on a sequencing array, two-state fit. Conditions: sodium 0.088 M. The gist of the method: (§1)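 Hairpins were imaged by Cy3 fluorescence on a sequenced MiSeq flow cell with annealed Cy3 and quencher oligos, in 50 mM Na-HEPES pH 8.0, 25 mM NaCl, in 2.5 °C steps up to 60 °C. Bootstrapped two-state fits of normalised signals gave melting temperature and folding enthalpy. Four replicates were combined by inverse variance, and fitted temperatures were raised by 9.35 °C to match UV melts.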

The nature of series [2]: melting temperature; fluorescence melt of hairpins on a sequencing array, two-state fit, raised by 9.35 °C to match UV melts. Conditions: sodium 0.088 M. The method in brief: as §1

Regarding GATCCGTGGGCGGATC ((((((....)))))), in series [1], the folding enthalpy is -30.1 kcal/mol. Besides, in series [2], the Tm was determined as 66.1 °C.

As for GATCCGTGTCCGGATC ((((((....)))))), the folding enthalpy in series [1] was -34 kcal/mol. Moreover, the Tm in series [2] was 57.5 °C.

Regarding GATCCGTTCACGGATC ((((((....)))))), the folding enthalpy in series [1] was -51 kcal/mol. The Tm in series [2] was 67.4 °C.

For GATCCGTTGCGGATC ((((((...)))))), the folding enthalpy in series [1] was -43 kcal/mol. Besides, in series [2], the Tm was 57.3 °C.

Take GATCCTAAATAGGATC ((((((....)))))): the folding enthalpy in series [1] was -35.8 kcal/mol. Besides, the Tm in series [2] is 49.2 °C.

Regarding GATCCTAACGAGGATC ((((((....)))))), the folding enthalpy in series [1] is -44.8 kcal/mol. In series [2], the Tm was 50.6 °C.

In the case of GATCCTAAGAAGGATC ((((((....)))))), the folding enthalpy in series [1] is -35.3 kcal/mol. Besides, the Tm in series [2] turned out to be 48 °C.

As for GATCCTAAGAGGATC ((((((...)))))), the folding enthalpy in series [1] is -29.6 kcal/mol. In series [2], the Tm worked out at 53.8 °C.

Take GATCCTAATAGGATC ((((((...)))))): in series [1], the folding enthalpy was -27.7 kcal/mol. Moreover, the Tm in series [2] is 51.9 °C.

Consider GATCCTACATAGGATC ((((((....)))))), for which the folding enthalpy in series [1] is -35.5 kcal/mol. In series [2], the Tm amounted to 52.8 °C.

With GATCCTACGAGGATC ((((((...)))))), the folding enthalpy in series [1] was -29.5 kcal/mol. For the same sequence, the Tm in series [2] was 53.4 °C.

On to GATCCTACTGAGGATC ((((((....)))))), for which the folding enthalpy in series [1] was -39.7 kcal/mol. Moreover, in series [2], the Tm amounted to 50.6 °C.

For GATCCTAGAAGGATC ((((((...)))))), the folding enthalpy in series [1] is -40.9 kcal/mol. In addition, in series [2], the Tm came out at 53.4 °C.

In the case of GATCCTAGCAAGGATC ((((((....)))))), the folding enthalpy in series [1] is -33.2 kcal/mol. Further, the Tm in series [2] came out at 52.8 °C.

Consider GATCCTATCAAGGATC ((((((....)))))), for which the folding enthalpy in series [1] was -34.3 kcal/mol. The Tm in series [2] turned out to be 54.6 °C.

For the sequence GATCCTCAATAGGATC ((((((....)))))), the folding enthalpy in series [1] was -34.2 kcal/mol. For the same sequence, the Tm in series [2] amounted to 49.5 °C.

Take GATCCTCAGTAGGATC ((((((....)))))): in series [1], the folding enthalpy is -35.4 kcal/mol. The Tm in series [2] came out at 49.9 °C.

With GATCCTCCAAAGGATC ((((((....)))))), in series [1], the folding enthalpy is -28.8 kcal/mol. Moreover, the Tm in series [2] was 50.4 °C.

For the sequence GATCCTCCCCAGGATC ((((((....)))))), the folding enthalpy in series [1] is -43.7 kcal/mol. In series [2], the Tm is 50.4 °C.

Take GATCCTCCCTAGGATC ((((((....)))))): the folding enthalpy in series [1] was -39.7 kcal/mol. Further, the Tm in series [2] was found to be 50.8 °C.

GATCCTCCGAGGATC ((((((...)))))): the folding enthalpy in series [1] is -33.1 kcal/mol. The Tm in series [2] was 53.1 °C.

Turning to GATCCTCGAAGGATC ((((((...)))))), in series [1], the folding enthalpy was -26.7 kcal/mol. Besides, the Tm in series [2] was determined as 50.1 °C.

Turning to GATCCTCGATAGGATC ((((((....)))))), in series [1], the folding enthalpy is -29.4 kcal/mol. In addition, the Tm in series [2] came to 50.2 °C.

As to GATCCTCGCAAGGATC ((((((....)))))), the folding enthalpy in series [1] was -32.6 kcal/mol. Moreover, the Tm in series [2] was 54.8 °C.

Turning to GATCCTCGCCAGGATC ((((((....)))))), the folding enthalpy in series [1] was -37.4 kcal/mol. The Tm in series [2] stood at 50.7 °C.

Take GATCCTCTAAAGGATC ((((((....)))))): the folding enthalpy in series [1] is -39.3 kcal/mol. In addition, the Tm in series [2] is 52.4 °C.

On to GATCCTCTAGAGGATC ((((((....)))))), for which the folding enthalpy in series [1] was -42.6 kcal/mol. Besides, in series [2], the Tm turned out to be 56.4 °C.

GATCCTGCGAGGATC ((((((...)))))): the folding enthalpy in series [1] is -33.7 kcal/mol. Moreover, the Tm in series [2] was 53.9 °C.

Consider GATCCTGCGTAGGATC ((((((....)))))), for which the folding enthalpy in series [1] is -44.2 kcal/mol. Besides, the Tm in series [2] worked out at 51.4 °C.

In the case of GATCCTGCTGAGGATC ((((((....)))))), the folding enthalpy in series [1] was -52.2 kcal/mol. Further, the Tm in series [2] came out at 51.4 °C.

With GATCCTGCTTAGGATC ((((((....)))))), the folding enthalpy in series [1] is -42.9 kcal/mol. The Tm in series [2] came out at 52.4 °C.

Take GATCCTGGAAGGATC ((((((...)))))): in series [1], the folding enthalpy was -31.6 kcal/mol. Besides, the Tm in series [2] came out at 62.8 °C.

In the case of GATCCTGGCAGGATC ((((((...)))))), the folding enthalpy in series [1] was -39.7 kcal/mol. Further, the Tm in series [2] is 57.7 °C.

Take GATCCTGGCGAGGATC ((((((....)))))): in series [1], the folding enthalpy is -48.3 kcal/mol. Moreover, the Tm in series [2] is 54.6 °C.

Take GATCCTGTAGAGGATC ((((((....)))))): in series [1], the folding enthalpy is -36 kcal/mol. In addition, in series [2], the Tm worked out at 55.5 °C.

As for GATCCTGTCAGGATC ((((((...)))))), the folding enthalpy in series [1] was -36.7 kcal/mol. Besides, the Tm in series [2] was found to be 56.5 °C.

As to GATCCTGTCCAGGATC ((((((....)))))), the folding enthalpy in series [1] was -48.3 kcal/mol. Further, in series [2], the Tm came to 58.1 °C.

As to GATCCTGTGAGGATC ((((((...)))))), in series [1], the folding enthalpy was -32.3 kcal/mol. The Tm in series [2] stood at 53.3 °C.
